# Data from PMC12236005 (Journal of Nanobiotechnology, 2025).
# Key:
# [1] = test system: HUVECs; test: HUVEC migration; type: cell-based, human; details: H2O2 treated; scratch assay 24 h and Transwell assay 8 h; n = 5
# Procedure, shortened: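 Two formats. Scratch: HUVECs pre-stained with green fluorescent dye and grown to a confluent monolayer. Gap scratched with a pipette tip, then fresh medium with test compound added. Fluorescence images at 0 and 24 h give the percentage of wound area healed. Transwell: 8.0-µm pores, 8 × 10^4 cells in serum-free medium above, 10% FBS medium with test compound below, 8 h. Migrated cells stained with 0.1% crystal violet and counted in five random fields. n = 5.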
# [2] = test system: H9c2 cells; test: Cell protection under H2O2, CCK-8; type: cell-based; details: 10 µM equivalent of PBA or/and ISN, 500 µM H2O2, 24 h, n = 5
# Procedure, shortened: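 H9c2 cells (high-glucose DMEM, 10% FBS) seeded at 5 × 10^3/well and grown 24 h. Medium then replaced with treatments at 10 µM PBA and/or ISN equivalent, followed by 500 µM H2O2, with PBS as control. After 24 h, cells were given fresh medium containing 10% CCK-8 for 4 h. Supernatant absorbance was read at 450 nm to calculate viability.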
# [3] = test system: H2O2 treated H9c2 cells; test: Intracellular ONOO-/RNS, O58 probe; type: cell-based; details: 4 h treatment, n = 5
# Procedure, shortened: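 H9c2 cells (high-glucose DMEM, 10% FBS) were seeded and grown 24 h, then treated 4 h. Cells were stained with BBoxiProbe O58 for ONOO−, imaged by fluorescence microscopy, and mean fluorescence intensity was quantified. n = 5.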
# [4] = test system: HUVECs; test: Intracellular ROS, NO and RNS probes in HUVECs; type: cell-based, human; details: H2O2 treated HUVECs, O38 probe; n = 5
# Procedure, shortened: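 HUVECs (endothelial cell medium, 5% FBS plus growth supplements) were seeded and grown 24 h, then treated 4 h. Cells were stained with BBoxiProbe O38 for NO, imaged by fluorescence microscopy, and mean fluorescence intensity was quantified. Mean ± SEM, n = 5.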
# [5] = test system: H2O2-treated H9c2 cells; test: Mitochondria-related cell injury probes; type: cell-based; details: 6 h treatment, n = 5; for mitochondrial membrane potential: JC-10 probe
# Procedure, shortened: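 H9c2 cells were seeded and grown 24 h, then treated for 6 h and stained with JC-10. Fluorescence images were taken, and membrane potential was expressed as the ratio of red to green fluorescence intensity. n = 5.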
# [6] = test system: HUVECs; test: Western blotting of VEGF, p-eNOS, eNOS; type: cell-based, human; details: H2O2 treated HUVECs, immunoblot; n = 3
# Procedure, shortened: (§1)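 Lysates from HUVECs or H9c2 cells were protein-quantified by BCA. Equal amounts were run on SDS-PAGE and transferred to PVDF. Membranes were blocked with 5% non-fat milk and probed with primary and secondary antibodies. Bands were detected by ECL chemiluminescence and quantified by densitometry. n = 3.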
# [7] = test system: HUVECs; test: HUVEC survival under oxidative stress; type: cell-based, human; details: H2O2, calcein-AM/PI staining and CCK-8 assay; n = 5
# Procedure, shortened: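 CCK-8: 5 × 10^3 cells/well plated 24 h, then medium with test compound (10 µM equivalent of PBA and/or ISN) and 500 µM H2O2 (PBS control). After 24 h, 10% CCK-8 for 4 h, absorbance at 450 nm. Live/dead: 1 × 10^5 cells/well plated 24 h, treated 24 h, calcein AM/PI stain 30 min, fluorescence imaging, dead/live ratio quantified. n = 5.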
# [8] = test system: HUVECs; test: HUVEC tube formation assay; type: cell-based, human; details: H2O2-treated HUVECs on Matrigel, 6 h; n = 5
# Procedure, shortened: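 HUVECs (2.5 × 10^4 per well) seeded on Matrigel-coated wells with test compound and incubated 6 h. Bright-field images from five random fields scored for tube length, branching length and junction number. n = 5.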
# [9] = DLS and TEM of self-assembled nanoaggregates; type: physicochemical; details: self-assembly in aqueous solution; TEM images and DLS
# [10] = test system: MI mice; type: in vivo, C57BL/6 mice
# [11] = ABTS assay; details: test kit; n = 3
# [12] = In vivo distribution of Cy5.5-labeled PDCs; set-up: species or system mice
# Procedure, shortened: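 Male C57BL/6 mice (10-week-old), sham or MI, received Cy5.5-labelled PDCs by tail-vein injection. A scrambled-peptide (non-targeting) conjugate served as control, and dye-labelled conjugates were normalised to equal fluorescence by UV-Vis. At 2 h and 6 h mice were euthanised. Hearts, lungs, livers, spleens and kidneys were imaged ex vivo and average radiance quantified.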
# [13] = test system: H2O2 treated H9c2 cells; test: Intracellular NO, O38 probe; type: cell-based; details: 4 h treatment, n = 5
# Procedure, shortened: (§2)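 H9c2 cells cultured 24 h, then exposed to test compound for 4 h. Stained with a fluorescent probe: DHE for ROS, O38 for NO. Fluorescence microscopy, with mean fluorescence intensity taken per image. n = 5.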
# [14] = DPPH assay; details: PDCs 0-200 µM, DPPH 500 µM, 30 min in darkness, absorbance 517 nm; n = 3
# Procedure, shortened: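 DPPH solution (500 µM before mixing) was combined with PDC solutions at 0, 5, 10, 25, 50, 100 and 200 µM and kept 30 min in darkness. Absorbance was read at 517 nm and scavenged DPPH calculated. Mean ± SEM, n = 3.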
# [15] = test system: cells; test: NO release from culture medium of cells, Griess assay; type: cell-based; details: PDCs 10 µM
# Procedure, shortened: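 PDCs (10 µM) were incubated with cells pretreated with PBS or H2O2 for 24 h. NO in the culture medium was measured by Griess assay at 0 h and 24 h.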
# [16] = test system: H9c2 cells; test: Apoptosis by flow cytometry, Annexin V-PI staining; type: cell-based; details: H9c2 + H2O2, 24 h treatment, n = 3
# [17] = test system: H9c2 cells; test: Mitochondria TEM and cellular ATP; type: cell-based
# [18] = test system: H9c2 cells; test: Western blotting of oxidative stress, inflammation and apoptosis proteins; type: cell-based; details: H2O2 treated H9c2 cells, n = 3
# Procedure, shortened: as §1
# [19] = test system: H2O2 treated H9c2 cells; test: Intracellular ROS, DHE probe; type: cell-based; details: DHE staining, 4 h treatment, n = 5
# Procedure, shortened: as §2
# [20] = immunofluorescence, 28 days after MI, n = 4
compound,measurement,setting,value
CSTSMLKAC [CTP-PBA-ISN],migration of HUVECs,[1],migration to the level similar to those of H2O2-untreated control
same,viability of H9c2 challenged with H2O2,[2],potent preservation of cell survival
same,intracellular concentration of peroxynitrite (ONOO-) / RNS,[3],did not increase the intracellular concentration of RNS
same,intracellular NO delivery,[4],maximizing intracellular NO delivery
same,cytoplasmic calcium level,[5]; Fluo-4 AM staining,reversed the abnormal elevation of cytoplasmic calcium level
same,mitochondrial membrane potential,[5],potently restored the cross-membrane potential of mitochondria
same,mitochondrial ROS,[5]; MitoSOX staining,most effective in blocking the H2O2-induced overproduction of ROS in mitochondria
same,expression of VEGF and p-eNOS/eNOS ratio,[6],remarkably upregulated
same,bio-viability and apoptosis of HUVECs under oxidative stress,[7],most effective in maintaining bio-viability and inhibiting apoptosis
same,"tube formation (pseudopod length, number of junction, degree of branch)",[8],"facilitated recovery in pseudopod length, number of junction and degree of branch"
same,diameter of spherical nanoaggregates,[9],47 ± 4 nm
same,fibrotic area and infarct wall thickness,"[10]; Masson's trichrome, 28 days after MI, n = 4",reduced fibrotic area and increased infarct wall thickness
same,ultrastructure of myocardial mitochondria,"[10]; TEM of tissue slices, 3 days after MI","ameliorated myocardial fiber rupture, mitochondrial damage and increased mitochondrial numbers"
same,apoptosis cardiomyocytes in infarcted myocardial tissue,"[10]; TUNEL staining, 3 days after MI, n = 4",lowest number of apoptosis cardiomyocytes
same,cross-sectional area of cardiomyocytes,"[10]; WGA staining, 28 days after MI, n = 5",smaller cross-sectional area of cardiomyocytes
same,"OS proteins (NRF2, HO-1, NQO-1) and pro-inflammation cytokines (TNF-α, IL-6) in the heart","[10]; Western blot, 1 day after MI, n = 3",significant decrease
same,"protein expressions of CS, IDH2 and OGDH in heart tissues","[10]; immunoblot, 3 days after MI, n = 3",facilitated recovery of these downregulated mitochondria related rate-limiting enzymes
same,"angiogenesis in the border zone of infarct region (CD31+ capillaries, α-SMA+ arterioles)",[10]; [20],greatly promoted
same,macrophage phenotype (CD86 / CD206),[10]; [20],established a M2-dominant macroenvironment
same,infarct area,[10]; n = 3,greatly reduced
same,"ROS clearance, ABTS assay",[11],dose-dependent manner
same,accumulation in other organs,"[12]; sham and MI animals, extended time after injections, n = 3","accumulated in the kidneys, livers, and lungs"
same,intracellular level of NO,[13],significantly increased the intracellular level of NO
same,"free radical clearance, DPPH assay",[14],dose-dependent manner
same,NO concentration in culture medium,"[15]; cells treated with H2O2, 24 h",significantly increased NO concentration
same,NO release in culture medium,"[15]; cells without H2O2 treatment, 24 h",moderated NO release
same,apoptosis percentage,[16],15.6%
same,ATP content,"[17]; H9c2 under H2O2, ATP assay kit, n = 3",increased ATP content
same,structure of mitochondria,"[17]; H9c2 under H2O2, TEM",preserved the normal structure of mitochondria
same,TNF-α and IL-6 protein expression,[18]; immunoblot,capably reversed such elevation
same,"intracellular expression of Nrf2, HO-1 and NQO-1",[18]; immunoblot,"downregulated intracellular expression of Nrf2, HO-1 and NQO-1"
same,"expression of BAX, Caspase3 and Bcl-2",[18]; western blotting,"most effective in downregulation of apoptosis proteins (BAX, Caspase3) and upregulation of anti-apoptosis protein (Bcl-2)"
"OCc1ccc(O)cc1 [4-HBA, 4-hydroxybenzyl alcohol]",intracellular ROS level,[19],mitigate intracellular ROS in a concentration-dependent manner
CSTSMLKAC [CTP-PBA],viability of H9c2 challenged with H2O2,[2],only partially restored the viability of H9c2
same,intracellular concentration of peroxynitrite (ONOO-) / RNS,[3],downregulation of RNS inside cells
same,mitochondrial membrane potential,[5],limited effects
same,apoptosis percentage,[16],20.3%
"O=[N+]([O-])O[C@@H]1CO[C@H]2[C@@H]1OC[C@@H]2O [ISN, isosorbide mononitrate, reference compound]",migration of HUVECs,[1],barely promoted the H2O2-inhibited migration of HUVECs
same,viability of H9c2 challenged with H2O2,[2],increased the loss of myocytes
same,intracellular concentration of peroxynitrite (ONOO-) / RNS,[3],dramatically elevated the intracellular concentration of peroxynitrite
same,intracellular ROS level,[19],did not change the level of ROS inside cells
same,mitochondrial membrane potential,[5],negligible influence on the restoration of mitochondrial membrane potential
same,expression of VEGF and p-eNOS/eNOS ratio,[6],nor did it reverse the downregulated expression of angiogenesis-related proteins
same,ROS in heart tissue,"[10]; DHE staining, day 1 after MI, i.v. 200 µg/kg equivalent of ISN, n = 4",little effects on tissue abundance of ROS
same,RNS in heart tissue,"[10]; O56 staining, day 1 after MI, i.v. 200 µg/kg equivalent of ISN, n = 4",promoted vast generation of RNS
same,"angiogenesis in the border zone of infarct region (CD31+ capillaries, α-SMA+ arterioles)",[10]; [20],didn’t have any effects of neovascularization
same,intracellular level of NO,[13],significantly increased the intracellular level of NO
same,apoptosis percentage,[16],32.2%
CSTSMLKAC [Cy5.5-CTP-PBA-ISN],fluorescent signal of infarcted hearts,"[12]; MI mice, 2 h after injection via tail veins, ex vivo imaging",bright fluorescent signal
